Experimental data taken from publication PMC4067939 (Bioorganic & medicinal chemistry, 2014).
“Also recorded” adds a separate entry of the source.

Tests used:
[1] = tested on: Rab6 geranylgeranylation in RPMI-8226 cells; type: cell-based, human; details: 10 µM, 48 hours, Figure 3A
In short: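 Triton X-114 lysis gave aqueous (cytosolic) and detergent (membrane) fractions. Equal protein (BCA) was run on SDS-PAGE and blotted to PVDF for Rab6 with HRP/ECL detection. Loading controls were β-tubulin (aqueous) and calnexin (detergent). Gels represent two independent experiments.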

[2] = tested on: intracellular GGPP levels in RPMI-8226 cells; assay: Measurement of intracellular GGPP levels in RPMI-8226 cells; type: cell-based, human; details: 1 µM, 24 hours, Figure 4
In short: (§1)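 Isoprenoid pyrophosphates were extracted in butanol/75mM ammonium hydroxide/ethanol (1:1.25:2.75) and dried under nitrogen. FPP was coupled to fluorescent GCVLS by FTase and GGPP to GCVLL by GGTase I. Peptides were quantified by reversed-phase HPLC-fluorescence. Results are % untreated control, mean ± SD, n=2, unpaired two-tailed t-test.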

GGTase II [3] = target: T1, GGTase II (Rattus norvegicus, UniProt Q08602+Q08603); assay: GGTase II enzyme assay; type: biochemical; details: for inhibitory activity against GGTase II: at concentrations up to 1 mM
T1 sequence (Q08602 1-567): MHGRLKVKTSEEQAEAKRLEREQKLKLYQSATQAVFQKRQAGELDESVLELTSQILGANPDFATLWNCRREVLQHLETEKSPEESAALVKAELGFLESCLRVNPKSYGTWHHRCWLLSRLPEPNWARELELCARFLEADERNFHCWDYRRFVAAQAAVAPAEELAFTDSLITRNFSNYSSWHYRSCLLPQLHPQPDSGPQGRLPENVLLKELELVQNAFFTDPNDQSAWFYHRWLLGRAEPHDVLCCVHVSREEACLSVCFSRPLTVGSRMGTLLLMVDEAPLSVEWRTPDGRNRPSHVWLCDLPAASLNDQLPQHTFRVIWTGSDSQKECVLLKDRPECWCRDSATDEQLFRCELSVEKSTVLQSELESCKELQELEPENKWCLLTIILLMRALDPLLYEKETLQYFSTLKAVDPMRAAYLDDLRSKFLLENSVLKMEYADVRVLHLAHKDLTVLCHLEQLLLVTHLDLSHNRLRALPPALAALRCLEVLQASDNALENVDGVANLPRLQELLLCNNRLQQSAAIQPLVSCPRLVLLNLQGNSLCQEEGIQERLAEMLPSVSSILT
T1 sequence (Q08603 1-331): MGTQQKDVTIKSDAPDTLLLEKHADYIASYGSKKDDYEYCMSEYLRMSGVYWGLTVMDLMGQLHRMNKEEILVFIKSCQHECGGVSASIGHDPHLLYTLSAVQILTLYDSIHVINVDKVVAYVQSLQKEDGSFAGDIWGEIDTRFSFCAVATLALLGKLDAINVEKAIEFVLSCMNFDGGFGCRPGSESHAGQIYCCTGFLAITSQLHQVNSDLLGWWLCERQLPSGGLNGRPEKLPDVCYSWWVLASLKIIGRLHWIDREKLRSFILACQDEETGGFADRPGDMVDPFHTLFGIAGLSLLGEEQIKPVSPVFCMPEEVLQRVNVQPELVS
In short: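 Reaction mix: 30 nM recombinant GGTase II, 2 µM His-tagged Rab1A (E. coli-expressed, Ni-NTA purified) and 1 µM REP-2 in 50 mM sodium HEPES, 5 mM MgCl₂, 1 mM DTT, 1 mM NP-40, ±test compound. Started with 5 µM [³H]-GGPP, 20 min at 37 °C, stopped with 10% HCl/EtOH. P-81 filters were EtOH-washed and scintillation-counted. IC50 came from concentration-response curves.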

[4] = tested on: monoclonal protein trafficking in RPMI-8226 cells; assay: Monoclonal protein quantitation; type: cell-based, human; details: 10 µM, 48 hours, Figure 5
In short: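 Cells were lysed in RIPA with protease/phosphatase inhibitors and protein measured by BCA. Intracellular lambda light chain was quantified by human lambda light chain ELISA. Results are % untreated control, mean ± SD, n=3, unpaired two-tailed t-test (α 0.05).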

[5] = tested on: intracellular FPP levels in RPMI-8226 cells; assay: Measurement of intracellular FPP levels in RPMI-8226 cells; type: cell-based, human; details: 1 µM, 24 hours, Figure 4
In short: as §1

GGTase II [6] = target: T1, GGTase II; details: ref our prior studies; cited from earlier work
[7] = tested on: Rap1a geranylgeranylation in RPMI-8226 cells; assay: Immunoblot of unmodified Rap1a in RPMI-8226 cells; type: cell-based, human; details: 48 hours; for disruption of Rap1a geranylgeranylation (accumulation of unmodified Rap1a): 10 µM, Figure 3A; for concentration at which unmodified Rap1a is observed: tested at 0.1, 1, 10 µM
In short: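 Whole-cell lysates were made in RIPA buffer with protease/phosphatase inhibitors, BCA-normalised, and run on SDS-PAGE/PVDF immunoblot. The antibody recognises only unmodified Rap1a; β-tubulin was the loading control; detection was HRP/ECL. Gels represent two independent experiments.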

GGDPS [8] = target: T2, GGDPS (Homo sapiens, UniProt O95749); details: cited from earlier work
T2 sequence (O95749 1-300): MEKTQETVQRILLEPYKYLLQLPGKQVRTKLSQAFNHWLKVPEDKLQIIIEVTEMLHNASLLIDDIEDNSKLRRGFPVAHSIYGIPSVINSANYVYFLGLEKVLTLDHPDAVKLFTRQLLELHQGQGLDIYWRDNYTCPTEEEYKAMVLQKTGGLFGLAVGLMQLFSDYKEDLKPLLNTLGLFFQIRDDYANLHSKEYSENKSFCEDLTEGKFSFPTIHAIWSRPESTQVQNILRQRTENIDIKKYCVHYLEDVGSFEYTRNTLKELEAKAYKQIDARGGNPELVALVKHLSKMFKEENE

GGDPS [9] = target: T2, GGDPS; assay: GGDPS enzyme assay; type: biochemical; details: in vitro enzyme assay
FTase = FTase (Rattus norvegicus, UniProt Q02293+Q04631); assay: FTase enzyme assay; type: biochemical
In short: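 Ran 1 h at 30 °C, then ice and acetonitrile/5% HCl stop. Centrifuged supernatant went to HPLC with fluorescence detection of prenylated peptide. IC50 came from concentration-response curves.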

Molecule: CC(C)=CCCC(C)=CCn1cc(CC(P(=O)([O-])[O-])P(=O)([O-])[O-])nn1.[Na+].[Na+].[Na+].[Na+] [Compound 1]
- disruption of Rab6 geranylgeranylation (Rab6 in aqueous fraction) [1]: A similar pattern was displayed
- effect on intracellular GGPP levels [2]: decreased GGPP levels
- IC50 (GGTase II [3]): > 1000 µM
- effect on intracellular lambda light chain levels [4]: induces an accumulation of intracellular lambda light chain equivalent to that induced by the positive control DGBP
- effect on intracellular FPP levels [5]: increased FPP levels
- inhibition of GGTase II (GGTase II [6]): does not inhibit GGTase II
- disruption of Rap1a geranylgeranylation (accumulation of unmodified Rap1a) [7]: A similar pattern was displayed

Molecule: CC(C)=CCC/C(C)=C/CC(C/C=C(\C)CCC=C(C)C)(P(=O)(O)O)P(=O)(O)O [DGBP, digeranyl bisphosphonate, reference compound]
- disruption of Rab6 geranylgeranylation (Rab6 in aqueous fraction) [1]: accumulation of unmodified Rap1a and Rab6
- effect on intracellular lambda light chain levels [4]: accumulation of intracellular lambda light chain
- mode of GGDPS inhibition (GGDPS [8]): competitive with respect to FPP as opposed to IPP
- disruption of Rap1a geranylgeranylation (accumulation of unmodified Rap1a) [7]: accumulation of unmodified Rap1a and Rab6
- concentration at which unmodified Rap1a is observed ([7]; Figure 3B): 10 µM

Molecule: CC(C)=CCC[C@]1(C)O[C@@H]1Cn1cc(CC(P(=O)([O-])[O-])P(=O)([O-])[O-])nn1.[Na+].[Na+].[Na+].[Na+] (racemic) [Compound 20, Sodium (Z)-(2-(1-((3-methyl-3-(4-methylpent-3-en-1-yl)oxiran-2-yl)methyl)-1H-1,2,3-triazol-4-yl)ethane-1,1-diyl)bis(phosphonate)]
- disruption of Rab6 geranylgeranylation (Rab6 in aqueous fraction) [1]: neither of the epoxide derivatives (12 and 20) displayed activity in this assay
- IC50 (GGTase II [3]): > 1000 µM
- inhibitory activity against GGTase II (GGTase II [3]): neither of the individual olefin isomers (11 or 19) nor the related epoxides (12 or 20) displayed inhibitory activity
- GGDPS activity, comparison in words (GGDPS [9]): reduces the activity against GGDPS to a level comparable to the geranyl triazole
- disruption of Rap1a geranylgeranylation (accumulation of unmodified Rap1a) [7]: neither of the epoxide derivatives (12 and 20) displayed activity in this assay

Molecule: CC(C)=CCC/C(C)=C/Cn1cc(CC(P(=O)([O-])[O-])P(=O)([O-])[O-])nn1.[Na+].[Na+].[Na+].[Na+] [Compound 11, Sodium (E)-(2-(1-(3,7-dimethylocta-2,6-dien-1-yl)-1H-1,2,3-triazol-4-yl)ethane-1,1-diyl)bis(phosphonate)]
- IC50 (GGTase II [3]): > 1000 µM
- inhibitory activity against GGTase II (GGTase II [3]): neither of the individual olefin isomers (11 or 19) nor the related epoxides (12 or 20) displayed inhibitory activity
- effect on intracellular lambda light chain levels [4]: has no effect on intracellular light chain levels
- IC50 (FTase): > 500 µM
- disruption of Rap1a geranylgeranylation (accumulation of unmodified Rap1a) [7]: only weakly disrupted Rap1a geranylgeranylation
- disruption of Rap1a geranylgeranylation at 10 µM ([7]; Figure 3B): only weakly disrupted Rap1a geranylgeranylation

Molecule: CC(C)=CCC/C(C)=C\CC(C/C=C(/C)CCC=C(C)C)(P(=O)(O)O)P(=O)(O)O [dineryl bisphosphonate]
- fold less potent GGDPS inhibitor than DGBP (GGDPS [8]): approximately 14 fold

Molecule: CC(C)=CCCC(C)=CCC(CC=C(C)CCC=C(C)C)(P(=O)(O)O)P(=O)(O)O [geranyl/neryl]
- fold less potent GGDPS inhibitor than DGBP (GGDPS [8]): approximately 14 fold

Molecule: CC(C)=CCC/C(C)=C/CC/C(C)=C/CC(P(=O)(O)O)P(=O)(O)O [Compound 21, 2E,6E-farnesyl bisphosphonate]
- fold more potent than the 2E,6Z-isomer 22 (GGDPS [8]; ref earlier studies): about 6 fold

Molecule: CC(C)=CCC[C@@]1(C)O[C@@H]1Cn1cc(CC(P(=O)([O-])[O-])P(=O)([O-])[O-])nn1.[Na+].[Na+].[Na+].[Na+] (racemic) [Compound 12, Sodium (E)-(2-(1-((3-methyl-3-(4-methylpent-3-en-1-yl)oxiran-2-yl)methyl)-1H-1,2,3-triazol-4-yl)ethane-1,1-diyl)bis(phosphonate)]
- disruption of Rab6 geranylgeranylation (Rab6 in aqueous fraction) [1]: neither of the epoxide derivatives (12 and 20) displayed activity in this assay
- IC50 (GGTase II [3]): > 1000 µM
- inhibitory activity against GGTase II (GGTase II [3]): neither of the individual olefin isomers (11 or 19) nor the related epoxides (12 or 20) displayed inhibitory activity
- disruption of Rap1a geranylgeranylation (accumulation of unmodified Rap1a) [7]: neither of the epoxide derivatives (12 and 20) displayed activity in this assay

Molecule: 2E,6Z-farnesylbisphosphonate [Compound 22]
- fold less potent GGDPS inhibitor than the 2E,6E-isomer (GGDPS [8]; farnesyl bisphosphonate isomers): approximately 6 fold

Molecule: CC(C)=CCC/C(C)=C\Cn1cc(CC(P(=O)([O-])[O-])P(=O)([O-])[O-])nn1.[Na+].[Na+].[Na+].[Na+] [Compound 19, Sodium (Z)-(2-(1-(3,7-dimethylocta-2,6-dien-1-yl)-1H-1,2,3-triazol-4-yl)ethane-1,1-diyl)bis(phosphonate)]
- disruption of Rab6 geranylgeranylation (Rab6 in aqueous fraction) [1]: effectively disrupted both Rap1a and Rab6 geranylation
- effect on intracellular GGPP levels [2]: even more potently decreased GGPP levels; also recorded: depletes cells of GGPP
- IC50 (GGTase II [3]): > 1000 µM
- inhibitory activity against GGTase II (GGTase II [3]): neither of the individual olefin isomers (11 or 19) nor the related epoxides (12 or 20) displayed inhibitory activity
- effect on intracellular lambda light chain levels [4]: This activity is a consequence of the neryl triazole 19; also recorded: disrupts monoclonal protein trafficking
- effect on intracellular FPP levels [5]: increased FPP levels; also recorded: increases intracellular FPP levels
- GGDPS activity, comparison in words (GGDPS [9]): slightly less potent
- disruption of Rap1a geranylgeranylation (accumulation of unmodified Rap1a) [7]: effectively disrupted both Rap1a and Rab6 geranylation
- concentration at which unmodified Rap1a is observed ([7]; Figure 3B): 1 µM

Molecule: CC(C)=CCCC(C)=CCC(P(=O)(O)O)P(=O)(O)O [geranyl bisphosphonate]
- potency relative to the corresponding neryl bisphosphonate (GGDPS [8]; monoalkyl series): at least one order of magnitude more potent
